# Experimental data: ChEMBL document CHEMBL1221230, “Inhibition of eukaryotic translation elongation by cycloheximide and lactimidomycin” (Nat Chem Biol, 2010)
# The source made the active and inactive calls. No cut-off for these calls is given here.
# Assays:
# MDA-MB-231 [1] = experiment: Anticancer activity against human MDA-MB-231 cells after 24 hrs by [3H]thymidine incorporation assay; assay type: functional, cell-based
# Saccharomyces cerevisiae [2] = experiment: Antimicrobial activity against Saccharomyces cerevisiae BY686 expressing ribosomal protein cyh2 and harboring mutation in rpl28; assay type: functional, organism-based
# Outline: (§1)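 Four isogenic S. cerevisiae strain pairs, each differing only by presence or absence of cyh2, exposed to varying compound concentrations; growth read by optical density; IC50 derived per strain, resistance as ratio between paired strains.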
# Saccharomyces cerevisiae [3] = experiment: Antimicrobial activity against Saccharomyces cerevisiae BY108; assay type: functional, organism-based; outline: as §1
# Saccharomyces cerevisiae [4] = experiment: Antimicrobial activity against Saccharomyces cerevisiae JB281; assay type: functional, organism-based; outline: as §1
# Saccharomyces cerevisiae [5] = experiment: Fold resistance, ratio of IC50 Saccharomyces cerevisiae J407alpha expressing ribosomal protein cyh2 and harboring mutation in rpl28 to IC50 for Saccharomyces cerevisiae J47alpha; assay type: functional; outline: as §1
# Saccharomyces cerevisiae [6] = experiment: Fold resistance, ratio of IC50 for Saccharomyces cerevisiae BY686 expressing ribosomal protein cyh2 and harboring mutation in rpl28 to IC50 Saccharomyces cerevisiae JB503; assay type: functional; outline: as §1
# Saccharomyces cerevisiae [7] = experiment: Fold resistance, ratio of IC50 for Saccharomyces cerevisiae BY724 expressing ribosomal protein cyh2 and harboring mutation in rpl28 to IC50 for Saccharomyces cerevisiae BY108; assay type: functional; outline: as §1
# HEK-293T [8] = experiment: Effect on polyribosome profiling in human HEK293T cells assessed as depletion of polysomes at 50 uM after 30 mins by spectrophotometry; assay type: functional, cell-based
# Outline: (§2)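 HEK 293T cells treated 30 min with compound, then lysed; lysates centrifuged through 15–45% sucrose gradient to give polysome profiles.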
# HEK-293T [9] = experiment: Effect on polyribosome profiling in human HEK293T cells assessed as accumulation of 80S ribosomes at 50 uM after 30 mins by spectrophotometry; assay type: functional, cell-based; outline: as §2
# [10] = Inhibition of elF4A-mediated renilla luciferase translational activity at 200 to 2000 nM in presence of HCV IRES element
# MDA-MB-231 [11] = experiment: Antiproliferative activity against human MDA-MB-231 cells assessed as incorporation of [3H]thymidine in nuclear DNA at 2.5 uM after 24 hrs by scintillation counting; assay type: functional, cell-based
# Outline: (§3)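 Each of three tumour cell lines incubated with compound at 2.5 μM for 24 h, then [³H]thymidine added to monitor DNA synthesis; initial proliferation screen.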
# Jurkat = experiment: Antiproliferative activity against human Jurkat cells assessed as incorporation of [3H]thymidine in nuclear DNA at 2.5 uM after 24 hrs by scintillation counting; assay type: functional, cell-based; outline: as §3
# HeLa = experiment: Inhibition of protein synthesis in human HeLa cells assessed as [35S]cysteine/methionine utilization after 2 hrs by scintillation spectroscopy; assay type: functional, cell-based
# Outline: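 HeLa cells incubated 2 h with varying compound concentrations plus [³⁵S]cysteine/methionine (translation) or [³H]uridine (transcription). Protein synthesis: scintillation counting of TCA-precipitated protein on PVDF membrane. Transcription: scintillation counting of nucleic acids bound to GF/C glass fibre filter.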
# [12] = Effect on polyribosome profiling assessed as accumulation of 80S ribosomes after 15 mins by scintillation spectroscopy; assay type: functional
# Outline: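 Capped [³²P]-labelled rabbit β-globin RNA incubated in rabbit reticulocyte lysate with compound for 15 min, then centrifuged through 10–35% sucrose gradient.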
# Oryctolagus cuniculus = species on record: Oryctolagus cuniculus; experiment: Inhibition of translational activity in rabbit reticulocyte assessed as occurrence of ribosomal arrest at start codon at 200 uM by toeprinting assay; assay type: functional
# Outline: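 Labelled rabbit β-globin mRNA incubated in rabbit reticulocyte lysate with inhibitor; mixture centrifuged through sucrose gradient, 80S fractions taken to isolate stalled ribosomes; primer extended by AMV reverse transcriptase toward stalled ribosome to map arrest site.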
# [13] = Inhibition of elF4A-mediated renilla luciferase translational activity at 0.02 to 5 uM in presence of CrPV IRES element
# [14] = molecular target: Elongation factor 2 (Homo sapiens) (UniProt P13639); experiment: Inhibition of eEF2-mediated tRNA translocation assessed as inhibition of polyphenylalanine synthesis at 200 uM after 10 mins by scintillation counting
# [15] = molecular target: T1, Elongation factor 1-alpha 1 (Homo sapiens) (UniProt P68104); experiment: Inhibition of eEF1A-mediated tRNA binding to ternary complex at 200 uM after 10 mins by filtration binding assay
# T1 sequence (whole entry): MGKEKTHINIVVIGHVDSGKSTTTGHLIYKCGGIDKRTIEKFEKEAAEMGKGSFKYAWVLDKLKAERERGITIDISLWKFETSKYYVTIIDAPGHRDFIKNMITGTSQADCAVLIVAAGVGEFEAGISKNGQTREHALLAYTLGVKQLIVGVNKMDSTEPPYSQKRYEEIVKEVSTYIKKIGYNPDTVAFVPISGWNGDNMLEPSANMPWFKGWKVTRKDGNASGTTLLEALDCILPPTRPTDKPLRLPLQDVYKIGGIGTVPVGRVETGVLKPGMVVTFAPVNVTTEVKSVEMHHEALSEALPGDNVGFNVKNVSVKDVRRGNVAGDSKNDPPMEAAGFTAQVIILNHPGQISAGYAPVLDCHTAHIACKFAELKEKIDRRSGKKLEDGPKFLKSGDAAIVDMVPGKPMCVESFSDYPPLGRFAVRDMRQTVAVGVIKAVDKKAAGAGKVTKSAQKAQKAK
# Outline: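 Ribosomes (89 pmol) in 20 mM HEPES pH 7.4, 100 mM KCl, 10 mM MgCl₂, 1 mM DTT with 200 ng poly(U), 2.2 μg eEF1A, 150 μM GDPNP and 200 μM compound, before 10 pmol [¹⁴C]Phe-tRNA^Phe added; 10 min at 37°C; nitrocellulose filtration, scintillation counting.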
# [16] = molecular target: Elongation factor 2 (Homo sapiens) (UniProt P13639); experiment: Inhibition of eEF2-mediated tRNA translocation assessed as inhibition of phenylalanyl puromycin formation
# Outline: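 Set up as eEF1A binding assay but with GTP; 5 min at 37°C, compound added to 200 μM final, 5 min at room temperature, then eEF2, puromycin and GTP added; 10 min at 37°C; ethyl acetate-extractable phenylalanyl-puromycin counted by scintillation.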
# [17] = molecular target: Elongation factor 2 (Homo sapiens) (UniProt P13639); experiment: Inhibition of eEF2-mediated tRNA translocation assessed as decrease in tripeptide (Met-Phe-Phe) formation by TLC
# Saccharomyces cerevisiae [18] = experiment: Antimicrobial activity against Saccharomyces cerevisiae J407alpha expressing ribosomal protein cyh2 and harboring mutation in rpl28; assay type: functional, organism-based; outline: as §1
# [19] = Binding affinity to 60S ribosome E-site by footprinting assay
# Outline: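 DMS footprinting of salt-washed 80S ribosomes preincubated 5 min at room temperature with compound, DMS then 5 min at 37°C; rRNA primer extension with AMV reverse transcriptase and [α-³²P]TTP, sequencing gel. For K_D, 300 μl volume at 50 or 100 nM ribosomes titrated with increasing compound.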
# Hs-578T = experiment: Anticancer activity against human Hs 578T cells after 24 hrs by [3H]thymidine incorporation assay; assay type: functional, cell-based
# HCC1937 = experiment: Anticancer activity against human HCC1937 cells after 24 hrs by [3H]thymidine incorporation assay; assay type: functional, cell-based
# HCC2218 = experiment: Anticancer activity against human HCC2218 cells after 24 hrs by [3H]thymidine incorporation assay; assay type: functional, cell-based
# BT-474 = experiment: Anticancer activity against human BT474 cells after 24 hrs by [3H]thymidine incorporation assay; assay type: functional, cell-based
# [20] = Effect on peptidyl transfer assessed as [35S]methionyl-puromycin formation by TLC
smiles,measurement,setting,value
C/C(=C\[C@H](C)C(=O)C[C@H](O)CC1CC(=O)NC(=O)C1)[C@@H]1OC(=O)/C=C/CC/C=C/C=C\[C@@H]1C [LACTIMIDOMYCIN],Activity,MDA-MB-231 [1],Active
same,IC50,Saccharomyces cerevisiae [2],596 nM
same,IC50,Saccharomyces cerevisiae [3],488 nM
same,IC50,Saccharomyces cerevisiae [4],59 nM
same,Ratio IC50,Saccharomyces cerevisiae [5],241
same,Ratio IC50,Saccharomyces cerevisiae [6],10.3
same,Ratio IC50,Saccharomyces cerevisiae [7],13.4
same,Activity,HEK-293T [8],Active
same,Activity,HEK-293T [9],Active
same,inhibition,[10],Active
same,Activity,MDA-MB-231 [11],inactive
same,Activity,Jurkat,inactive
same,IC50,HeLa,37.8 nM
same,inhibition,HeLa,Dose-dependent effect
same,Activity,[12],Active
same,inhibition,Oryctolagus cuniculus,Active
same,inhibition,[13],Active
same,inhibition,[14],Active
same,inhibition,[15],inactive
same,inhibition,[16],Active
same,inhibition,[17],Active
same,IC50,Saccharomyces cerevisiae [18],1110 nM
same,Activity,[19],Dose-dependent effect
same,Kd,[19],500 nM
same,Activity,Hs-578T,Active
same,Activity,HCC1937,Active
same,Activity,HCC2218,Active
same,Activity,BT-474,Active
same,Activity,[20],inactive
